Series [1] is described as follows: Displacement of [3H]flumazenil from CBR in bovine cortical membrane. It is filed as cell membranes, Bos taurus. Put shortly:
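Bovine or human cortical membranes washed free of endogenous GABA. […] Nonspecific binding with 10 µM diazepam. At least six concentrations over 3 log units, DMSO 2%. IC50 converted to Ki by Cheng-Prusoff (Kd 0.85 nM bovine, 0.91 nM human). Ki is the mean of three determinations.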

Series [2] is described as follows: Displacement of [3H]flumazenil from CBR in human cortical membrane. Type of series: cell membranes. Put shortly:
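Bovine or human cortical membranes washed free of endogenous GABA. Nonspecific binding with 10 µM diazepam. At least six concentrations over 3 log units, DMSO 2%. Ki is the mean of three determinations.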

Series [3] is filed under the species Bos taurus. Description: Ratio of Ki for bovine CBR in absence of GABA to Ki for bovine CBR in presence of 50 uM GABA.
The species entered for series [4] is Homo sapiens. Briefly: Ratio of Ki for human CBR in absence of GABA to Ki for human CBR in presence of 50 uM GABA.
The test system of series [5] is Mus musculus. Description: Toxic myorelaxant activity in CD1 albino mouse assessed as number of falls in 30 secs at 0.3 mg/kg, po after 30 mins by rotarod test. Further details: dose 0.3 mg/kg, route oral. The conditions noted are these: in vivo. Type of series: toxicity, organism-based. Summed up:
(§1)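 Male CD-1 mice, dosed po or ip in 1% CMC (10 mL/kg). Rota-rod at 16 rpm; falls counted over 30 s, 30 min after dosing. At least 15-20 mice per group; ANOVA with Fisher PLSD versus CMC/saline controls.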

Series [6] concerns Mus musculus. Briefly: Toxic myorelaxant activity in CD1 albino mouse assessed as number of falls in 30 secs at 1 mg/kg, po after 30 mins by rotarod test. The conditions noted are these: in vivo. It is filed as toxicity, organism-based. Further details: dose 1 mg/kg, route oral. Put shortly: as §1
The subject of series [7] is Mus musculus. Description: Toxic myorelaxant activity in CD1 albino mouse assessed as number of falls in 30 secs at 3 mg/kg, po after 30 mins by rotarod test. It is filed as toxicity, organism-based. Further details: dose 3 mg/kg, route oral. To be noted: in vivo. Summed up: as §1
The subject of series [8] is Mus musculus. Briefly: Toxic myorelaxant activity in CD1 albino mouse assessed as number of falls in 30 secs at 6.5 mg/kg, po after 30 mins by rotarod test. Further details: dose 6.5 mg/kg, route oral. The conditions noted are these: in vivo. It is filed as toxicity, organism-based. Summed up: as §1
For series [9], the system named is Mus musculus. Description: Toxic myorelaxant activity in CD1 albino mouse assessed as number of falls in 30 secs at 12.5 mg/kg, po after 30 mins by rotarod test. Type of series: toxicity, organism-based. Further details: dose 12.5 mg/kg, route oral. The conditions noted are these: in vivo. Summed up:
as §1

For series [10], the system named is Mus musculus. Description: Anticonvulsant activity in CD1 albino mouse assessed as pentylenetetrazole-induced convulsion latency time at 3 mg/kg, po. Type of series: functional. Summed up: (§2)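 Mice dosed po or ip in 1% CMC (10 mL/kg). Pentylenetetrazole 90 mg/kg sc given 30 min later; clonic generalized convulsions observed over 30 min. ANOVA/Fisher PLSD versus vehicle controls.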

In series [11] the test system is Mus musculus. Description: Effect on learning and memory performance in CD1 albino mouse assessed as training session latency at 3 mg/kg, po by passive avoidance test. Type of series: functional. Put shortly:
(§3)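 Mice dosed po or ip in 1% CMC (10 mL/kg). Step-through passive avoidance in a two-compartment box (lit and dark, joined by guillotine door); latencies recorded in training and retention sessions. At least 15-20 mice per group; ANOVA/Fisher PLSD versus CMC controls.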

Series [12] deals with Mus musculus. Description: Anticonvulsant activity in CD1 albino mouse assessed as pentylenetetrazole-induced convulsion latency time at 6.5 mg/kg, po. Type of series: functional. Put shortly:
as §2

For series [13], the system named is Mus musculus. Description: Anticonvulsant activity in CD1 albino mouse assessed as pentylenetetrazole-induced death latency time at 6.5 mg/kg, po. It is filed as functional. Put shortly:
as §2

For series [14], the system named is Mus musculus. Description: Anticonvulsant activity in CD1 albino mouse assessed as pentylenetetrazole-induced convulsion latency time at 12.5 mg/kg, po. It is filed as functional. Put shortly: as §2
The test system of series [15] is Mus musculus. Briefly: Anticonvulsant activity in CD1 albino mouse assessed as pentylenetetrazole-induced death latency time at 12.5 mg/kg, po. It is filed as functional. Summed up: as §2
Series [16] has as its system Mus musculus. Description: Antianxiety activity in CD1 albino mouse assessed as number of crosses at 0.3 mg/kg, po by light-dark box method. Type of series: functional. Put shortly: (§4)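 Male CD-1 mice given drug po or ip in 1% CMC at 10 mL/kg. Light/dark box: number of transfers between compartments and time spent in the lit side recorded. At least 15-20 mice per group; ANOVA/Fisher PLSD versus vehicle.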

The subject of series [17] is Mus musculus. Briefly: Antianxiety activity in CD1 albino mouse assessed as time spent in light at 0.3 mg/kg, po by light-dark box method. Type of series: functional. Put shortly:
as §4

Series [18] deals with Mus musculus. Briefly: Antianxiety activity in CD1 albino mouse assessed as number of crosses at 1 mg/kg, po by light-dark box method. It is filed as functional. Summed up: as §4
In series [19] the test system is Mus musculus. Description: Antianxiety activity in CD1 albino mouse assessed as time spent in light at 1 mg/kg, po by light-dark box method. Type of series: functional. Put shortly: as §4
For series [20], the system named is Mus musculus. Briefly: Antianxiety activity in CD1 albino mouse assessed as number of crosses at 3 mg/kg, po by light-dark box method. Type of series: functional. Summed up: as §4
In series [21] the test system is Mus musculus. Description: Antianxiety activity in CD1 albino mouse assessed as time spent in light at 3 mg/kg, po by light-dark box method. Type of series: functional. Summed up: as §4
Series [22] relates to Mus musculus. Description: Antianxiety activity in CD1 albino mouse assessed as number of crosses at 6.5 mg/kg, po by light-dark box method. It is filed as functional. Put shortly:
as §4

Series [23] has as its system Mus musculus. Briefly: Antianxiety activity in CD1 albino mouse assessed as time spent in light at 6.5 mg/kg, po by light-dark box method. Type of series: functional. Summed up:
as §4

The subject of series [24] is Mus musculus. Description: Antianxiety activity in CD1 albino mouse assessed as number of crosses at 12.5 mg/kg, po by light-dark box method. Type of series: functional. Put shortly: as §4
Series [25] relates to Mus musculus. Description: Antianxiety activity in CD1 albino mouse assessed as time spent in light at 12.5 mg/kg, po by light-dark box method. It is filed as functional. Summed up:
as §4

Series [26] deals with Mus musculus. Briefly: Effect on ethanol-induced sleep in CD1 albino mouse assessed as induction time at 3 mg/kg, po. Type of series: functional. Summed up:
(§5)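 Mice dosed po or ip in 1% CMC (10 mL/kg). Ethanol 4 g/kg ip given 30 min later. Sleep time taken as duration of loss of righting reflex, cut-off 210 min. At least 15-20 mice per group; ANOVA/Fisher PLSD.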

The subject of series [27] is Mus musculus. Description: Effect on ethanol-induced sleep in CD1 albino mouse time assessed as endurance time 3 mg/kg, po. It is filed as functional. Summed up:
as §5

Series [28] has as its system Mus musculus. Briefly: Effect on ethanol-induced sleep in CD1 albino mouse assessed as induction time 6.5 mg/kg, po. Type of series: functional. Put shortly: as §5
Series [29] relates to Mus musculus. Briefly: Effect on ethanol-induced sleep in CD1 albino mouse time assessed as endurance time 6.5 mg/kg, po. It is filed as functional. Summed up: as §5
The test system of series [30] is Mus musculus. Briefly: Effect on ethanol-induced sleep in CD1 albino mouse assessed as induction time 12.5 mg/kg, po. It is filed as functional. Summed up: as §5
Series [31] concerns Mus musculus. Briefly: Effect on ethanol-induced sleep in CD1 albino mouse assessed as endurance time 12.5 mg/kg, po. It is filed as functional. Summed up: as §5
For series [32], the system named is Mus musculus. Description: Effect on ethanol-induced sleep in CD1 albino mouse assessed as induction time 1 mg/kg, ip. It is filed as functional. The conditions noted are these: route intraperitoneal. Put shortly:
as §5

Series [33] deals with Mus musculus. Description: Effect on ethanol-induced sleep in CD1 albino mouse time assessed as endurance time 1 mg/kg, ip. Type of series: functional. To be noted: route intraperitoneal. Put shortly: as §5
The test system of series [34] is Mus musculus. Description: Anticonvulsant activity in CD1 albino mouse assessed as pentylenetetrazole-induced death latency time at 3 mg/kg, po by. Type of series: functional. Put shortly: as §2
Series [35] concerns Mus musculus. Briefly: Effect on learning and memory performance in CD1 albino mouse assessed as retention session latency at 3 mg/kg, po by passive avoidance test. It is filed as functional. Put shortly: as §3
In series [36] the test system is Mus musculus. Description: Effect on learning and memory performance in CD1 albino mouse assessed as training session latency at 6.5 mg/kg, po by passive avoidance test. Type of series: functional. Put shortly: as §3
The subject of series [37] is Mus musculus. Description: Effect on learning and memory performance in CD1 albino mouse assessed as retention session latency at 6.5 mg/kg, po by passive avoidance test. Type of series: functional. Summed up: as §3
Series [38] has as its system Mus musculus. Description: Effect on learning and memory performance in CD1 albino mouse assessed as training session latency at 12.5 mg/kg, po by passive avoidance test. Type of series: functional. Summed up:
as §3

Series [39] concerns Mus musculus. Briefly: Effect on learning and memory performance in CD1 albino mouse assessed as retention session latency at 12.5 mg/kg, po by passive avoidance test. Type of series: functional. Put shortly: as §3
Series [40] is filed under the species Bos taurus. Description: Displacement of [3H]flumazenil from CBR in bovine cortical membrane at 10 uM. Type of series: cell membranes.
The species named for series [41] is Homo sapiens. Description: Displacement of [3H]flumazenil from CBR in human cortical membrane at 10 uM. Type of series: cell membranes.
The species entered for series [42] is Rattus norvegicus. Briefly: Inverse agonist activity at CBR in Sprague-Dawley rat brain cortex assessed as decrease in chloride influx. Type of series: functional.
For series [43], the species on record is Rattus norvegicus. Briefly: Agonist activity at CBR in Sprague-Dawley rat brain cortex assessed as increase in chloride influx. Type of series: functional, tissue-based.

The record followed here is ChEMBL document CHEMBL1155898 (J Med Chem, 2008).

Calls of active or inactive are those of the source. Where only a bound is given, the exact number is not on record here.

In turn, `CCOC(=O)c1ncn2c1CN(C)C(=O)c1cc(F)ccc1-2` [FLUMAZENIL] had a Ki in series [1] of 1.9 nM.

`CCOC(=O)c1ncn2c1CN=C(c1cccc([N+](=O)[O-])c1)c1cc(F)ccc1-2`: the values for the Ki in series [1] and in series [2] were 4.4 nM and 9.7 nM, respectively. The Ratio Ki in the series listed under Bos taurus [3] was 1.19; in the series listed under Homo sapiens [4], 1.2. Also, the Activity with Mus musculus [5] was 2.3; in the series on Mus musculus [6], 2.2; in the series with Mus musculus [7], 2.1; in the series with Mus musculus [8], 2.7; in the series with Mus musculus [9] it was 4.4; in the series on Mus musculus [16] it was 14.6. Besides, the Activity was 123.7 with Mus musculus [17]; 8.6 in the series with Mus musculus [18]; 5.6 in the series with Mus musculus [20]; 5.4 in the series with Mus musculus [22]; 5.1 in the series with Mus musculus [24]; greater than 80% in the series filed under Bos taurus [40]. In the series filed under Homo sapiens [41], the Activity is greater than 80%. The Time in the series on Mus musculus [10] worked out at 18.7 min; with Mus musculus [11], 18.3 s; in the series on Mus musculus [12] it was 19.3 min; in the series with Mus musculus [13], 22.5 min; with Mus musculus [14] it was 23.6 min; in the series on Mus musculus [15], 39.8 min. Besides, the Time came out at 132 s in the series with Mus musculus [19]; 169.3 s in the series on Mus musculus [21]; 181.2 s in the series with Mus musculus [23]; 186.8 s in the series with Mus musculus [25]; 6.1 min with Mus musculus [26]; 13.5 min in the series on Mus musculus [27]. Further, the Time is recorded as 7.3 min in the series on Mus musculus [28]; 118.2 min with Mus musculus [29]; 6.8 min in the series with Mus musculus [30]; 177.8 min with Mus musculus [31]; 6.8 min with Mus musculus [32]; 177.8 min with Mus musculus [33]. Moreover, the Time is reported as 21.9 min in the series on Mus musculus [34]; 88.7 s in the series on Mus musculus [35]; 17.9 s with Mus musculus [36]; 76.5 s in the series on Mus musculus [37]; 16 s with Mus musculus [38]; 55.7 s with Mus musculus [39]. Further, the outcome in the series filed under Rattus norvegicus [42] and in the series filed under Rattus norvegicus [43] was Active.

On to `CCOC(=O)c1ncn2c1CN=C(c1ccc([N+](=O)[O-])cc1)c1ccccc1-2`, for which the 50% inhibitory concentration (IC50) in [1] stood at 1.8 nM.
